Like-named read-outs stand apart in the source and are kept apart here.
How the values were obtained:
[1] = test system: mouse spared nerve injury (SNI) model; experiment: Mechanical sensitivity; format: in vivo; settings: for effect on SNI-induced mechanical hypersensitivity: single IT injection, 10 μg, vs vehicle; for time after IT injection at which efficacy was seen (onset) / time through which antipain effect persisted: IT 10 μg
How it was run: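 Male C57Bl6/J mice with SNI (peroneal and tibial sciatic branches cut, sural spared), confirmed hypersensitive 2 weeks post-surgery and screened 21–60 days after SNI. Single intrathecal 10 μg in 5 μL saline (DMSO <5%, vehicle DMSO-matched). Blinded hindpaw von Frey, modified up–down, at set times. n = 4–11. Mean ± SEM; two-way ANOVA with Bonferroni. Repeat injections ≥14 days apart.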

[2] = Blood brain barrier crossing; format: in vivo; settings: no data or reference given
[3] = test system: SK-N-SH neuroblastoma cells; settings: cited from earlier work
[4] = biological target: T1, σ2R/Tmem97 (Rattus norvegicus, UniProt Q5U3Y7); experiment: Sigma 2 receptor competition binding with [3H]-ditolylguanidine; settings: σ2R from rat PC12 cells
T1 sequence (Q5U3Y7 1-176): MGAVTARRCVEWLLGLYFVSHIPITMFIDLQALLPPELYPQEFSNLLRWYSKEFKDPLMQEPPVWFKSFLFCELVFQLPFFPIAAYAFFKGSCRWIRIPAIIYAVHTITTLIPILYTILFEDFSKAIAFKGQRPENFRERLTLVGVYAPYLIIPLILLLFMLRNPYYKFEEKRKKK

[5] = test system: mouse spared nerve injury (SNI) model; experiment: Mechanical sensitivity; format: in vivo; settings: IV 100 mg/kg
How it was run: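 Male C57Bl6/J SNI mice, hindpaw mechanical hypersensitivity confirmed 2 weeks post-surgery. Tail-vein IV injection in 100 μL sterile saline (DMSO stock diluted; vehicle DMSO-matched): test compound 10 mg/kg, gabapentin 100 mg/kg, or vehicle, n = 6 each. Blinded von Frey testing (modified up–down) at set time points. Mean ± SEM; two-way ANOVA with Bonferroni post hoc.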

[6] = in vivo; cited from earlier work

Compound | effect on SNI-induced mechanical hypersensitivity [1] | affinity at σ2R/Tmem97 (in words) [4] | time after IT injection at which efficacy was seen (onset) [1] [h] | time through which antipain effect persisted [1] [h] | other results
FC(F)(F)c1ccc(-c2ccc3c(c2)C2CC3CCCN2C2CCCC2)cc1 (racemic) [DKR-1051, (±)-2-Cyclopentyl-9-(4-(trifluoromethyl)phenyl)-1,2,3,4,5,6-hexa-hydro-1,6-methanobenzo[c]azocine] | significant antimechanical hypersensitivity effects at either 24 or 48 h | high affinity | – | – | time of peak relief of mechanical hypersensitivity after dosing ([1]; IT): 48 h; blood brain barrier crossing [2]: cross the blood brain barrier; effect on intracellular Ca2+ ([3]; SK-N-SH neuroblastoma cells): induces a rapid Ca^2+ transient
c1ccc(CCN2CCC3CC2c2ccccc23)cc1 (racemic) [JSS-1027, (±)-2-Phenethyl-2,3,4,5-tetrahydro-1H-1,5-methanobenzo[c]-azepine] | significantly different from vehicle | low nM range | 48 | 120 | –
CN1CCC2CC1c1cc(N3CCOCC3)ccc12 (racemic) [JWG-1014, (±)-2-Methyl-2,3,4,5-tetrahydro-1H-1,5-methanobenzo[c]-azepin-8-yl)morpholine] | significantly different from vehicle | – | 48 | 120 | –
Clc1ccc2c(c1)C1CC2CCCN1CC1CCCCC1 (racemic) [MFG-1046, (±)-9-Chloro-2-(cyclohexylmethyl)-1,2,3,4,5,6-hexahydro-1,6-methanobenzo[c]azocine] | significantly different from vehicle | low nM range | 24 | 72 | –
NCC1(CC(=O)O)CCCCC1 [Gabapentin, reference compound] | – | – | – | – | effect on SNI-induced mechanical hypersensitivity ([5]; 1 and 3 h after injection): completely reversed mechanical hypersensitivity; mechanical hypersensitivity state ([5]; 24 h after injection): fully mechanically hypersensitive again
CN1CCN(c2ccc3c(c2)[C@H]2C[C@@H]3CCN2C(=O)OCc2ccccc2)CC1 [SAS-0132] | – | – | – | – | effect of co-administration on antinociceptive action of UKH-1114 ([1]; SAS-0132 10 μg IT given at the same time as UKH-1114 10 μg): completely blocked the effect seen with UKH-1114 given alone; effect of pretreatment on DKR-1051-induced Ca2+ transient ([3]; SK-N-SH neuroblastoma cells pretreated with SAS-0132): attenuated; blood brain barrier crossing [6]: cross the blood brain barrier
Fc1ccc(-n2cc(CCCCN3CCC4(CC3)OCc3ccccc34)c3ccccc32)cc1 [Siramesine, reference compound] | small inhibitory effect on mechanical hypersensitivity that was significant at 24 and 48 h | – | – | – | –

— publication PMC5715471 (ACS chemical neuroscience, 2017)
